From ChEMBL document CHEMBL3272076, “Synthesis and biological evaluation of omega-homologues of prostaglandin E1” (1976)
Activity calls are given as the source filed them. The rule behind the calls is not given here.

Key:
[1] = test system: Rattus norvegicus; assay: Hypotensive activity in iv dosed Charles River CD rat assessed as decrease in mean blood pressure administered as single bolus dose relative to PGE1; type: functional; set-up: Activity: scale not given: the % may be the effect or the level left
Method in brief: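 Male rats, 200–300 g, anesthetized with urethane 1.5 g/kg ip. They received heparin 5 mg/kg iv, then atropine 5 mg/kg and pentolinium 10 mg/kg sc. Body temperature held at […] ± 0.5 °C. Carotid pressure recorded; femoral iv bolus doses of test and PGE1 given in a Latin square. Maximal fall in mean pressure read, with 4–8 replicates per dose, and potency from a four-point parallel line assay (Finney).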

[2] = Muscle stimulating activity in Mongolian gerbil colon treated every 4 mins relative to PGE1; type: functional, Meriones unguiculatus
Method in brief: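 Colon from adult male gerbils killed by cervical dislocation, bath oxygenated; isotonic longitudinal contractions recorded. Two doses each of test compound and PGE1 given at 4-min intervals in Latin square order, with a rinse after each. Four contractions per dose; relative potency computed by the Finney method. Compounds were dissolved in isoosmotic sodium phosphate buffer, pH 7.4.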

[3] = test system: Canis familiaris; assay: Gastric antisecretory activity in iv dosed Mongrel dog with heidenhain pouches assessed as inhibition of histamine-induced total acid output administered as single bolus dose at 1 hr post histamine challenge; type: functional; conditions: Canis lupus familiaris
Method in brief: (§1)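 Dogs fasted 18 h, placed in Pavlov stands and infused iv with 0.15 M NaCl. Pouch secretion was collected every 15 min. After basal secretion, histamine was infused at 1.0 mg/h (about 60 μg/kg/h, about 75% of maximal). At the steady-state plateau (about 1 h), a single iv bolus was given, logarithmically spaced, usually 1.0-100 μg/kg. Total acidity was titrated with 0.1 N NaOH to pH 7.0. ED50 is 50% inhibition of total acid output.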

[4] = test system: Canis familiaris; assay: Gastric antisecretory activity in Mongrel dog with heidenhain pouches assessed as inhibition of histamine-induced total acid output at 1 to 100 ug/kg, iv administered as single bolus dose at 1 hr post histamine challenge relative to PGE1; type: functional, Canis lupus familiaris; method in brief: as §1
[5] = test system: Canis familiaris; assay: Gastric antisecretory activity in Mongrel dog with heidenhain pouches assessed as inhibition of histamine-induced total acid output at 30 ug/kg, iv administered as single bolus dose at 1 hr post histamine challenge; type: functional, organism-based; conditions: Canis lupus familiaris; method in brief: as §1
[6] = test system: Canis familiaris; assay: Gastric antisecretory activity in Mongrel dog with heidenhain pouches assessed as inhibition of histamine-induced total acid output at 100 ug/kg, iv administered as single bolus dose at 1 hr post histamine challenge; type: functional, organism-based; conditions: Canis lupus familiaris; method in brief: as §1

| Compound | fold change (FC) [1] | fold change (FC) [2] | ED50 [3] [µg/kg] | fold change (FC) [4] | Activity [1] [%] | inhibition [5] | inhibition [6] |
| --- | --- | --- | --- | --- | --- | --- | --- |
| CCCCCC[C@H](O)/C=C/C1[C@H](O)CC(=O)[C@@H]1CCCCCCC(=O)O (mixture of isomers) | 0.68 | 0.54 | 5.8 | 1.13 | – | – | – |
| CCCCCCC[C@H](O)/C=C/C1[C@H](O)CC(=O)[C@@H]1CCCCCCC(=O)O (mixture of isomers) | 0.84 | 0.064 | 30 | 0.25 | 84 | – | – |
| CCCCC[C@H](O)/C=C/[C@H]1[C@H](O)CC(=O)[C@@H]1CCCCCCC(=O)O [ALPROSTADIL] | – | – | 7.59 | – | – | – | – |
| CCCCCCCC[C@H](O)/C=C/C1[C@H](O)CC(=O)[C@@H]1CCCCCCC(=O)O (mixture of isomers) | 0.42 | 0.005 | – | – | – | inactive | – |
| CCCCCCCCC[C@H](O)/C=C/C1[C@H](O)CC(=O)[C@@H]1CCCCCCC(=O)O (mixture of isomers) | <0.12 | 0.006 | – | – | – | – | Active |
